Results published in ChEMBL document CHEMBL2146380, “Uncoupling and antioxidant effects of ursolic acid in isolated rat heart mitochondria” (J Nat Prod, 2011).
In brackets after ≈: the same amount, converted by molar mass. Activity calls are given as the source filed them. The calls are words filed in the database; no cut-off is given here.

How the values were obtained:
Format in all cases: functional
[1] = organism: Rattus norvegicus; test: Effect on mitochondrial respiratory chain in Wistar rat heart mitochondria assessed as respiratory rate per mg protein using palmitoyl-L-carnitine and malate as substrate (reference value: 85+/-4 nmol/min)
How it was run: (§1)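 Isolated male Wistar rat heart mitochondria at 0.5 mg protein/mL. O2 uptake was recorded by Clark electrode at 37 C in pH 7.1 imidazole/taurine/MES medium (3 mM KH2PO4, 0.1 μM free Ca2+). Substrates were 6 mM pyruvate + 6 mM malate, 12 mM succinate + 2 mM amytal, or 9 μM palmitoyl-L-carnitine + 0.24 mM malate. Sequence: State 2 (V0), then 1 mM ADP (State 3), then 32 μM cytochrome c. RCI = VADP/V0. Rates in nmol O/min/mg; n = 3–4.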

[2] = organism: Rattus norvegicus; test: Effect on mitochondrial respiratory chain in Wistar rat heart mitochondria assessed as respiratory rate per mg protein using pyruvate and malate as substrate (reference value: 52 +/- 7 nmol/min); how it was run: as §1
[3] = organism: Rattus norvegicus; test: Effect on mitochondrial respiratory chain in Wistar rat heart mitochondria assessed as increase in state 2 respiratory rate per mg protein using succinate and amytal sodium as substrate at 1.6 ng/mL; how it was run: as §1
[4] = organism: Rattus norvegicus; test: Effect on mitochondrial respiratory chain in Wistar rat heart mitochondria assessed as ratio of respiratory rate in presence of ADP and cytochrome c to respiratory rate in presence of ADP using succinate and amytal sodium as substrate (reference value: 1.8+/- 0.1); how it was run: as §1
[5] = organism: Rattus norvegicus; test: Effect on mitochondrial respiratory chain in Wistar rat heart mitochondria assessed as state 3 respiratory rate using pyruvate and malate as substrate at 5 ng/mL; how it was run: as §1
[6] = organism: Rattus norvegicus; test: Effect on mitochondrial respiratory chain in Wistar rat heart mitochondria assessed as complex-1 dependent state 2 respiratory rate per mg protein using pyruvate and malate as substrate at 5 ng/mL; how it was run: as §1
[7] = organism: Rattus norvegicus; test: Effect on mitochondrial respiratory chain in Wistar rat heart mitochondria assessed as state 2 respiratory rate per mg protein using succinate and amytal sodium as substrate at 1.6 ng/mL; how it was run: as §1
[8] = organism: Rattus norvegicus; test: Effect on mitochondrial respiratory chain in Wistar rat heart mitochondria assessed as increase in state 2 respiration rate using pyruvate and malate as substrate at 50 to 200 ng/mL; how it was run: as §1
[9] = organism: Rattus norvegicus; test: Effect on mitochondrial respiratory chain in Wistar rat heart mitochondria assessed as state 2 respiratory rate using palmitoyl-L-carnitine and malate as substrate at 5 ng/mL; how it was run: as §1
[10] = organism: Rattus norvegicus; test: Effect on mitochondrial respiratory chain in Wistar rat heart mitochondria assessed as respiratory control index using succinate and amytal sodium as substrate (reference value: 2.5+/- 0.1); how it was run: as §1
[11] = organism: Rattus norvegicus; test: Effect on mitochondrial respiratory chain in Wistar rat heart mitochondria assessed as increase in state 2 respiratory rate using palmitoyl-L-carnitine and malate as substrate at 1.6 ng/mL; how it was run: as §1
[12] = organism: Rattus norvegicus; test: Effect on basal respiration rate in Wistar rat heart mitochondrial respiratory chain using pyruvate and malate as substrate at 0.4 to 1.2 ng/mL; conditions: Mitochondria
How it was run: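 Clark-type electrode oxygen uptake at 37 C, pH 7.1 imidazole/taurine/MES medium with 3 mM KH2PO4, 0.1 μM free Ca2+. Substrates 6 mM pyruvate + 6 mM malate; compound at 0.4, 0.8, 1.2 ng/mL; State 2 (V0) rate registered, nmol O/min/mg protein.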

[13] = organism: Rattus norvegicus; test: Effect on mitochondrial respiratory chain in Wistar rat heart mitochondria assessed as state 3 respiratory rate using succinate and amytal sodium as substrate at 5 ng/mL; how it was run: as §1
[14] = organism: Rattus norvegicus; test: Effect on mitochondrial respiratory chain in Wistar rat heart mitochondria assessed as respiratory control index using palmitoyl-L-carnitine and malate as substrate (reference value: 5.2+/-0.4); how it was run: as §1
[15] = organism: Rattus norvegicus; test: Effect on mitochondrial respiratory chain in rat heart mitochondria assessed as stimulation of state 2 respiration rate 449 ng/mL
[16] = organism: Rattus norvegicus; test: Effect on mitochondrial respiratory chain in Wistar rat heart mitochondria assessed as state 2 respiratory rate using palmitoyl-L-carnitine and malate as substrate at 1.6 ng/mL; how it was run: as §1
[17] = organism: Rattus norvegicus; test: Effect on mitochondrial respiratory chain in Wistar rat heart mitochondria assessed as respiratory rate per mg protein using succinate and amytal sodium as substrate in presence of ADP (reference value: 606+/-108 nmol/min); how it was run: as §1
[18] = organism: Rattus norvegicus; test: Effect on mitochondrial respiratory chain in Wistar rat heart mitochondria assessed as increase in state 2 respiratory rate using palmitoyl-L-carnitine and malate as substrate at 5 ng/mL; how it was run: as §1
[19] = organism: Rattus norvegicus; test: Antioxidant activity in Wistar rat heart mitochondria assessed as reduction in H2O2 production at 5 ng/mL by Amplex red based fluorimetric analysis; parameters: scale not given: the % may be the effect or the level left
How it was run: (§2)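 Male Wistar rat heart mitochondria (0.25 mg/mL) incubated 7 min at 37 C in respiration medium with 6 mM each pyruvate and malate plus 16 ng/mL antimycin A. CCCP (1 μM) was the uncoupler reference. Then 5 μM Amplex Red and 2 U/mL horseradish peroxidase were added; fluorescence at ex 544/em 590 nm, calibrated with known H2O2; n = 3.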

[20] = organism: Rattus norvegicus; test: Effect on mitochondrial respiratory chain in Wistar rat heart mitochondria assessed as complex-1 dependent state 2 respiratory rate per mg protein using pyruvate and malate as substrate at 1.6 ng/mL; how it was run: as §1
[21] = organism: Rattus norvegicus; test: Effect on mitochondrial respiratory chain in rat heart mitochondria assessed as stimulation of state 2 respiration rate 293 ng/mL
[22] = organism: Rattus norvegicus; test: Effect on mitochondrial respiratory chain in rat heart mitochondria assessed as stimulation of state 2 respiration rate 12.6 ng/mL
[23] = organism: Rattus norvegicus; test: Antioxidant activity in Wistar rat heart mitochondria assessed as reduction in H2O2 production at 1.6 ng/mL by Amplex red based fluorimetric analysis; parameters: scale not given: the % may be the effect or the level left; how it was run: as §2
[24] = organism: Rattus norvegicus; test: Effect on mitochondrial respiratory chain in rat heart mitochondria assessed as stimulation of state 2 respiration rate 26 ng/mL
[25] = organism: Rattus norvegicus; test: Effect on mitochondrial respiratory chain in Wistar rat heart mitochondria assessed as respiratory rate per mg protein using palmitoyl-L-carnitine and malate as substrate in presence of ADP (reference value: 436+/-54 nmol/min); how it was run: as §1
[26] = organism: Rattus norvegicus; test: Effect on mitochondrial respiratory chain in Wistar rat heart mitochondria assessed as decrease in respiratory control index at 50 to 200 ng/mL; parameters: scale not given: the % may be the effect or the level left; how it was run: as §1
[27] = organism: Rattus norvegicus; test: Effect on mitochondrial respiratory chain in Wistar rat heart mitochondria assessed as respiratory rate per mg protein using succinate and amytal sodium as substrate (reference value: 238+/-39 nmol/min); how it was run: as §1
[28] = organism: Rattus norvegicus; test: Effect on mitochondrial respiratory chain in Wistar rat heart mitochondria assessed as state 3 respiratory rate using palmitoyl-L-carnitine and malate as substrate at 5 ng/mL; how it was run: as §1
[29] = organism: Rattus norvegicus; test: Effect on mitochondrial respiratory chain in Wistar rat heart mitochondria assessed as respiratory rate per mg protein using pyruvate and malate as substrate in presence of ADP (reference value: 389+/-40 nmol/min); how it was run: as §1
[30] = organism: Rattus norvegicus; test: Effect on mitochondrial respiratory chain in Wistar rat heart mitochondria assessed as state 2 respiratory rate per mg protein using succinate and amytal sodium as substrate at 5 ng/mL; how it was run: as §1
[31] = organism: Rattus norvegicus; test: (§3) Effect on mitochondrial respiratory chain in Wistar rat heart mitochondria assessed as increase in state 2 respiratory rate using pyruvate and malate as substrate; how it was run: as §1
[32] = as §3; how it was run: as §1
[33] = organism: Rattus norvegicus; test: Effect on mitochondrial respiratory chain in Wistar rat heart mitochondria assessed as ratio of respiratory rate in presence of ADP and cytochrome c to respiratory rate in presence of ADP using palmitoyl-L-carnitine and malate as substrate (reference value: 1.3+/-0.1); how it was run: as §1
[34] = organism: Rattus norvegicus; test: Effect on mitochondrial respiratory chain in rat heart mitochondria assessed as stimulation of state 2 respiration rate 7 ng/mL
[35] = organism: Rattus norvegicus; test: Effect on mitochondrial respiratory chain in Wistar rat heart mitochondria assessed as increase in complex-1 dependent state 2 respiratory rate per mg protein using pyruvate and malate as substrate at 1.6 ng/mL; how it was run: as §1
[36] = organism: Rattus norvegicus; test: Effect on mitochondrial respiratory chain in Wistar rat heart mitochondria assessed as increase in state 3 respiration rate using pyruvate and malate as substrate in presence ADP at 50 to 200 ng/mL; how it was run: as §1
[37] = organism: Rattus norvegicus; test: Effect on mitochondrial respiratory chain in Wistar rat heart mitochondria assessed as increase in state 2 respiratory rate per mg protein using succinate and amytal sodium as substrate at 5 ng/mL; how it was run: as §1
[38] = organism: Rattus norvegicus; test: Effect on mitochondrial respiratory chain in rat heart mitochondria assessed as stimulation of state 2 respiration rate 4.9 ng/mL
[39] = organism: Rattus norvegicus; test: Effect on mitochondrial respiratory chain in Wistar rat heart mitochondria assessed as respiratory control index using pyruvate and malate as substrate (reference value: 8.0+/-1.2); how it was run: as §1
[40] = organism: Rattus norvegicus; test: Effect on mitochondrial respiratory chain in Wistar rat heart mitochondria assessed as ratio of respiratory rate in presence of ADP and cytochrome C to respiratory rate in presence of ADP using pyruvate and malate as substrate (reference value: 1.6+/-0.2); how it was run: as §1
[41] = organism: Rattus norvegicus; test: Effect on mitochondrial respiratory chain in Wistar rat heart mitochondria assessed as increase in complex-1 dependent state 2 respiratory rate per mg protein using pyruvate and malate as substrate at 5 ng/mL; how it was run: as §1

EC50 [32]: 4.1 ng/mL (≈ 8.98 nM)
SMILES: C[C@H]1[C@H](C)CC[C@]2(C(=O)O)CC[C@]3(C)C(=CC[C@@H]4[C@@]5(C)CC[C@H](O)C(C)(C)[C@@H]5CC[C@]43C)[C@H]12 [URSOLIC ACID]
Activity [1]: 82 nmol/min | Activity [2]: 61 nmol/min | Activity [3]: 17% | Ratio [4]: 1.5 | Activity [5]: inactive | Activity [6]: 78 nmol/min | Activity [7]: 279 nmol/min | Activity [8]: 40% | Activity [9]: 92 nmol/min | Ratio [10]: 2 | Activity [11]: 10% | Activity [12]: inactive | Activity [13]: inactive | Ratio [14]: 4.4 | Activity [15]: 11% | Activity [16]: 90 nmol/min | Activity [17]: 599 nmol/min | Activity [18]: 10% | Activity [19]: 55.6% | Activity [20]: 70 nmol/min | Activity [21]: 11% | Activity [22]: 11% | Activity [23]: 49.5% | Activity [24]: 70% | Activity [25]: 403 nmol/min | Activity [26]: 45% | Activity [27]: 238 nmol/min | Activity [28]: inactive | Activity [29]: 374 nmol/min | Activity [30]: 299 nmol/min | Activity [31]: Dose-dependent effect | Ratio [33]: 1.2 | Activity [34]: 11% | Activity [35]: 15% | Activity [36]: inactive | Activity [37]: 26% | Activity [38]: 11% | Ratio [39]: 4.8 | Ratio [40]: 1.5 | Activity [41]: 28%
